In ChEMBL document CHEMBL2057168, “(1aR,5aR)1a,3,5,5a-Tetrahydro-1H-2,3-diaza-cyclopropa[a]pentalene-4-carboxylic acid (MK-1903): a potent GPR109a agonist that lowers free fatty acids in humans” (J Med Chem, 2012):
Calls of active or inactive are those of the source. The rule behind the calls is not given here.

Legend:
[1] = AUC (0 to 12 hrs) in human at 50 mg, po BID administered on day 1 followed by 2-day wash out period after which dosing continued up to day 11 measured on day 1; type: ADME, organism-based; set-up: dose 50 mg, time < 12 hr, route oral; conditions: plasma
Summary of the method: (§1)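 Double-blind, placebo-controlled, randomized dose-escalation study in healthy male volunteers, six cohorts of eight (six active, two placebo). Oral dose on day 1, two-day washout, then dosing days 4–11; the 200 mg qd cohort was titrated over days 1–4. Venous blood taken predose and at 0.5–12 h on days 1, 4 and 11; plasma drug measured. τ 12 h (bid), 24 h (qd), 8 h (tid), 6 h (qid).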

Homo sapiens [2] = experiment: Antidyslipidemic activity in human assessed as decrease in free fatty acid level 50 to 150 mg, po BID administered on day 1 followed by 2-days wash out period after which dosing continued up to day 11 measured on day 4 and 11; type: functional, organism-based
Summary of the method: (§2)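 Healthy male volunteers in a randomized, double-blind, placebo-controlled multiple-dose study, six active and two placebo subjects per cohort. Oral dosing on day 1, two-day washout, then days 4–11, with titration over days 1–4 for the qd arm.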

[3] = Cmin in human at titreated dose from day 1 to 4 followed by 200 mg, po QD administered up to day 11 measured on day 11 at 12 hrs; type: ADME, organism-based; conditions: in vivo, read-out: Cmin
Summary of the method: (§3)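 Healthy male volunteers took part in a double-blind, randomized, placebo-controlled dose-escalation study, with cohorts of 8 (6 on drug, 2 on placebo). Each subject got an oral dose on day 1, then a 2-day washout, then dosing on days 4–11. The 200 mg qd group was titrated over days 1–4. Venous plasma was sampled predose and 0.5–12 h postdose on days 1, 4 and 11, and predose on days 5–10 for troughs.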

[4] = Tmax in human at 150 mg, po TID administered on day 1 followed by 2-days wash out period after which dosing continued up to day 11 measured on day 1; type: ADME, organism-based; conditions: in vivo
Summary of the method: (§4)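 Double-blind, placebo-controlled, randomized multiple oral dose study in healthy male volunteers (cohorts of eight; six active, two placebo). Dose given on day 1, then a two-day washout, then dosing days 4–11; for the QD arm, subjects were titrated over days 1–4. Venous plasma sampled predose and 0.5, 1, 1.5, 2, 4, 6, 8, 10, 12 h postdose on days 1, 4 and 11. Tmax reported as median (min–max).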

[5] = Oral bioavailability in rhesus monkey; type: ADME, organism-based, Macaca mulatta; conditions: in vivo
[6] = Apparent half life in human at 150 mg, po TID administered on day 1 followed by 2-day wash out period after which dosing continued up to day 11 measured on day 11; type: ADME, organism-based; conditions: in vivo, read-out: t1/2(app) (converted); summary of the method: as §1
[7] = AUC (0 to 6 hrs) in human at 175 mg, po QID administered on day 1 followed by 2-days wash out period after which dosing continued up to day 11 measured on day 4; type: ADME, organism-based; set-up: time < 6 hr, dose 175 mg, route oral; conditions: plasma; summary of the method: as §1
[8] = Terminal half life in rhesus monkey; type: ADME, organism-based, Macaca mulatta; conditions: in vivo, read-out: beta t1/2 (converted)
Mus musculus = experiment: Toxicity in C57/Bl6 mouse assessed as increase in cutaneous blood flow in ear at 100 mg/kg, ip after 5 mins relative to vehicle treated control by laser doppler flowmetry; type: organism-based; set-up: dose 100 mg/kg, route intraperitoneal; conditions: in vivo
Summary of the method: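 Male C57/Bl6 mice (8–10 weeks, ~25 g) anesthetized with Nembutal ip (80 mg/10 mL/kg). Ear perfusion recorded by laser Doppler imaging: 3 min baseline, then vehicle (PBS, 40% HPBCD or 0.5% methylcellulose) or compound given ip at 5 mL/kg through a preinserted syringe, with readings for ~15 min. Expressed as % change of perfusion over baseline.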

[9] = Tmax in human at 100 mg, po BID administered on day 1 followed by 2-day wash out period after which dosing continued up to day 11 measured on day 4; type: ADME, organism-based; conditions: in vivo; summary of the method: as §4
Rattus norvegicus [10] = experiment: Antidyslipedic activity in fasted Sprague-Dawley rat assessed as decrease in free fatty acid level at 0.001 mg/kg, po by NEFA C-free fatty acid assay; type: functional, organism-based; set-up: dose 0.001 mg/kg
Summary of the method: (§5)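 Male Sprague-Dawley rats fasted, compound by oral gavage, serial plasma sampling after dosing for free fatty acids over a time course; vehicle-dosed control group.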

[11] = Cmin in human at 50 mg, po BID administered on day 1 followed by 2-day wash out period after which dosing continued up to day 11 measured on day 4 at 12 hrs; type: ADME, organism-based; conditions: in vivo, read-out: Cmin; summary of the method: as §3
Homo sapiens [12] = experiment: Antidyslipidemic activity in human assessed as decrease in free fatty acid level titreated po dose administered from day 1 to 4 followed by 200 mg, po QD administered up to day 11 measured on day 4 and 11; type: functional, organism-based; summary of the method: as §2
[13] = Cmin in human at titreated dose from day 1 to 4 followed by 200 mg, po QD administered up to day 11 measured on day 4 at 12 hrs; type: ADME, organism-based; conditions: in vivo, read-out: Cmin; summary of the method: as §3
Homo sapiens [14] = experiment: Antidyslipedic activity in human assessed as decrease in free fatty acid level at 50 to 200 mg, po administered as a single dose measured after 1 to 2 hrs relative to placebo control; type: functional; set-up: scale not given: the % may be the effect or the level left
[15] = Cmax in human at 175 mg, po QID administered on day 1 followed by 2-days wash out period after which dosing continued up to day 11 measured on day 1; type: ADME, organism-based; set-up: dose 175 mg, route oral; conditions: in vivo; summary of the method: as §3
Homo sapiens [16] = experiment: Antidyslipedic activity in human assessed as decrease in free fatty acid level at 50 to 200 mg, po administered as a single dose measured up to 8 hrs relative to placebo control; type: functional, organism-based
[17] = Cmin in human at 150 mg, po TID administered on day 1 followed by 2-days wash out period after which dosing continued up to day 11 measured on day 4 at 8 hrs; type: ADME, organism-based; conditions: in vivo, read-out: Cmin; summary of the method: as §3
[18] = Drug excretion in human urine assessed as unchanged drug at 50 to 150 mg, po BID in administered on day 1 followed by 2-days wash out period after which dosing continued up to day 11; type: ADME, organism-based; conditions: read-out: Ae
[19] = Cmin in human at 150 mg, po BID administered on day 1 followed by 2-day wash out period after which dosing continued up to day 11 measured on day 1 at 12 hrs; type: ADME, organism-based; conditions: in vivo, read-out: Cmin; summary of the method: as §3
[20] = Cmin in human at 100 mg, po BID administered on day 1 followed by 2-day wash out period after which dosing continued up to day 11 measured on day 1 at 12 hrs; type: ADME, organism-based; conditions: in vivo, read-out: Cmin; summary of the method: as §3
[21] = Oral bioavailability in Sprague-Dawley rat at 10 mg/kg; type: ADME, organism-based; conditions: in vivo
Summary of the method: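 Male Sprague-Dawley rats were dosed at 10 mg/kg po or 2 mg/kg iv in 80% PEG400/20% phosphate-buffered saline, fasted overnight before the oral dose. Jugular blood was sampled serially from 0.25 to 21 h over 24 h, and heparinized plasma was prepared. Drug was assayed by HPLC/MS/MS (quantitation range 1–2000 ng/mL).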

[22] = AUC (0 to 6 hrs) in human at 175 mg, po QID administered on day 1 followed by 2-days wash out period after which dosing continued up to day 11 measured on day 1; type: ADME, organism-based; set-up: time < 6 hr, dose 175 mg, route oral; conditions: plasma; summary of the method: as §1
[23] = Cmax in human at 150 mg, po TID administered on day 1 followed by 2-days wash out period after which dosing continued up to day 11 measured on day 11; type: ADME, organism-based; set-up: dose 150 mg, route oral; conditions: in vivo; summary of the method: as §3
Rattus norvegicus [24] = experiment: Antidyslipedic activity in fasted Sprague-Dawley rat assessed as decrease in free fatty acid level at 0.1 to 30 mg/kg, po by NEFA C-free fatty acid assay; type: functional; set-up: scale not given: the % may be the effect or the level left; conditions: dose mg/kg 0.1-30; summary of the method: as §5
[25] = Tmax in human at 175 mg, po QID administered on day 1 followed by 2-days wash out period after which dosing continued up to day 11 measured on day 1; type: ADME, organism-based; conditions: in vivo; summary of the method: as §4

O=C(O)c1n[nH]c2c1C[C@H]1C[C@@H]21
AUC at 12 h [1]: 0.0294 µM·h | Activity (Homo sapiens [2]): Active | concentration at 12 h [3]: 0.273 nM | Tmax [4]: 0.5 h | bioavailability [5]: 39% | half-life [6]: 11 h | AUC at 6 h [7]: 0.113 µM·h | half-life [8]: 1.1 h | Activity (Mus musculus): 30% | Tmax [9]: 1 h | Activity (Rattus norvegicus [10]): inactive | concentration at 12 h [11]: 0.023 nM | Activity (Homo sapiens [12]): Active | concentration at 12 h [13]: 0.244 nM | Activity (Homo sapiens [14]): 90% | Cmax [15]: 52.6 nM | Activity (Homo sapiens [16]): Active | concentration at 8 h [17]: 0.583 nM | dose excreted [18]: 70% | concentration at 12 h [19]: 0.316 nM | concentration at 12 h [20]: 0.124 nM | bioavailability [21]: 83% | AUC at 6 h [22]: 0.13 µM·h | Cmax [23]: 44.9 nM | Activity (Rattus norvegicus [24]): 90% | Tmax [25]: 1.25 h
